In ChEMBL document CHEMBL3616436, “Synthesis, cytotoxicity and antimicrobial activity of thiourea derivatives incorporating 3-(trifluoromethyl)phenyl moiety” (Eur J Med Chem, 2015):
pEC50: −log10 of the molar value. Values after ≈ are worked out from the molar mass of the structure shown. Active and inactive are the calls of the source. The calls are words filed in the database; no cut-off is given here.

Columns and labels:
Poliovirus 1 = assay: Antiviral activity against Poliovirus type 1 ATCC VR-1562 infected in African green monkey Vero 76 cells assessed as reduction of virus-plaque formation after 2 days by crystal violet staining; type: functional, organism-based; conditions: Enterovirus C, ATCC VR-1562, Vero, 48 h
Micrococcus luteus [1] = assay: Antimicrobial activity against Micrococcus luteus ATCC 10240 at 400 ug after 18 hrs by disc-diffusion method; type: functional; conditions: ATCC 10240, 18 h, read-out: IZ
Method in brief: (§1)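 Disc diffusion on Mueller-Hinton II agar per CLSI; 9 mm paper discs loaded with 400 µg compound from DMSO solution, dried, placed on agar; growth inhibition zone diameter read after 18 h at 35°C.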

Vaccinia virus = assay: Antiviral activity against Human Vaccinia virus ATCC VR-1549 infected in African green monkey Vero 76 cells assessed as reduction of virus-plaque formation after 3 days by crystal violet staining; type: functional, organism-based; conditions: Orthopoxvirus vaccinia, ATCC VR-1549, Vero, 72 h
Proteus vulgaris = assay: Antimicrobial activity against Proteus vulgaris NCTC 4635 at 400 ug after 18 hrs by disc-diffusion method; type: functional; method in brief: as §1
[2] = system: Staphylococcus epidermidis; assay: Antimicrobial activity against Staphylococcus epidermidis ATCC 35984 after 18 hrs by twofold serial microdilution method; type: functional; conditions: ATCC 35984, 18 h
Staphylococcus aureus [3] = assay: Antimicrobial activity against Staphylococcus aureus ATCC 25923 at 400 ug after 18 hrs by disc-diffusion method; type: functional; conditions: ATCC 25923, 18 h, read-out: IZ; method in brief: as §1
Staphylococcus aureus [4] = assay: Antimicrobial activity against Staphylococcus aureus ATCC 6538 after 18 hrs by twofold serial microdilution method; type: functional; conditions: ATCC 6538, 18 h
Staphylococcus aureus [5] = assay: Antimicrobial activity against Staphylococcus aureus ATCC 6538 at 400 ug after 18 hrs by disc-diffusion method; type: functional; conditions: ATCC 6538, 18 h, read-out: IZ; method in brief: as §1
Enterococcus hirae = assay: Antimicrobial activity against Enterococcus hirae ATCC 10541 at 400 ug after 18 hrs by disc-diffusion method; type: functional; method in brief: as §1
Yellow fever virus = assay: Antiviral activity against Yellow fever virus 17D infected in BHK cells assessed as protection against virus-induced cytopathogenicity after 3 to 4 days by MTT assay; type: functional, cell-based
[6] = Cytotoxicity against African green monkey Vero 76 cells assessed as cell viability after 48 to 96 hrs by crystal violet staining; type: cell-based; conditions: chlorocebus sabaeus
[7] = Cytotoxicity against bovine MDBK cells assessed as cell viability after 48 to 96 hrs by MTT assay; type: cell-based, Bos taurus; conditions: cattle
[8] = system: Mammalian orthoreovirus 1; assay: Antiviral activity against Reovirus type-1 ATCC VR-214 infected in BHK cells assessed as protection against virus-induced cytopathogenicity after 3 to 4 days by MTT assay; type: functional, cell-based; conditions: Mammalian orthoreovirus 1, ATCC VR-214, BHK
Method in brief: (§2)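 Cells seeded in 96-well plates (BHK 5x10^4, MDBK 3x10^4 cells/well), grown overnight to confluence, infected at m.o.i. 0.01 (BHK for Reo-1, MDBK for BVDV); serial compound dilutions in maintenance medium with 0.5% inactivated FBS added after 1 h; viability by MTT after 3–4 days at 37°C; EC50 for 50% protection by linear regression.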

Staphylococcus aureus [9] = assay: Antimicrobial activity against Staphylococcus aureus NCTC 4163 at 400 ug after 18 hrs by disc-diffusion method; type: functional; conditions: NCTC 4163, 18 h, read-out: IZ; method in brief: as §1
[10] = Cytotoxicity against BHK cells assessed as cell viability after 48 to 96 hrs by MTT assay; type: cell-based, Mesocricetus auratus; conditions: hamster
[11] = system: Staphylococcus epidermidis; assay: Antimicrobial activity against Staphylococcus epidermidis ATCC 35984 at 400 ug after 18 hrs by disc-diffusion method; type: functional; conditions: ATCC 35984, 18 h, read-out: IZ; method in brief: as §1
Human alphaherpesvirus 1 = assay: Antiviral activity against Human herpesvirus 1 KOS ATCC VR-1493 infected in African green monkey Vero 76 cells assessed as reduction of virus-plaque formation after 3 days by crystal violet staining; type: functional, organism-based; conditions: Human alphaherpesvirus 1, KOS ATCC VR1493, Vero, 72 h
Method in brief: (§3)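 Plaque reduction: Vero-76 at 2x10^5 cells/well grown to confluent monolayers, infected 2 h at 50–100 PFU/well; after removing unadsorbed virus, overlay of D-MEM, 1% inactivated FBS, 0.75% methylcellulose with or without serial compound dilutions; 3 days at 37°C, fixed and stained with crystal violet in 50% ethanol, plaques counted; EC50 by linear regression.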

Bacillus cereus = assay: Antimicrobial activity against Bacillus cereus ATCC 11778 at 400 ug after 18 hrs by disc-diffusion method; type: functional; conditions: ATCC 11778, 18 h, read-out: IZ; method in brief: as §1
Enterococcus faecalis = assay: Antimicrobial activity against Enterococcus faecalis ATCC 29212 at 400 ug after 18 hrs by disc-diffusion method; type: functional; method in brief: as §1
Bacillus subtilis = assay: Antimicrobial activity against Bacillus subtilis ATCC 6633 at 400 ug after 18 hrs by disc-diffusion method; type: functional; conditions: ATCC 6633, 18 h, read-out: IZ; method in brief: as §1
[12] = system: Mycobacterium tuberculosis; assay: Antimycobacterial activity against drug-sensitive Mycobacterium tuberculosis Spec. 192; type: functional
Method in brief: (§4)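 Classical test-tube successive-dilution method in Youmans' modification of Proskauer and Beck liquid medium with 10% bovine serum. Inoculum came from 14-day cultures. DMSO stock was 10 mg/mL, diluted geometrically in medium. Tubes were incubated at 37 °C. Concentrations tested were 3.1, 6.2, 12.5, 25, 50 and 100 µg/ml. MIC is the minimum concentration inhibiting growth relative to compound-free tubes.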

[13] = system: Vesicular stomatitis virus; assay: Antiviral activity against Vesicular stomatitis virus ATCC VR 1540 infected in African green monkey Vero 76 cells assessed as reduction of virus-plaque formation after 2 days by crystal violet staining; type: functional, organism-based; conditions: ATCC VR 1540, Vero, 48 h
[14] = Cytotoxicity against human MT4 cells; type: cell-based
[15] = system: Mycobacterium tuberculosis; assay: Antimycobacterial activity against Mycobacterium tuberculosis H37Rv ATCC 25618; type: functional; method in brief: as §4
Staphylococcus aureus [16] = assay: Antimicrobial activity against Staphylococcus aureus NCTC 4163 after 18 hrs by twofold serial microdilution method; type: functional; conditions: NCTC 4163, 18 h
Staphylococcus aureus [17] = assay: Antimicrobial activity against Staphylococcus aureus ATCC 29213 after 18 hrs by twofold serial microdilution method; type: functional; conditions: ATCC 29213, 18 h
[18] = Antiviral activity against Bovine viral diarrhea virus 1-NADL ATCC VR-534 infected in MDBK cells assessed as protection against virus-induced cytopathogenicity after 3 to 4 days by MTT assay; type: functional, cell-based; conditions: Bovine viral diarrhea virus isolates and strains, ATCC VR-534, MDBK; method in brief: as §2
Staphylococcus aureus [19] = assay: Antimicrobial activity against Staphylococcus aureus ATCC 29213 at 400 ug after 18 hrs by disc-diffusion method; type: functional; conditions: ATCC 29213, 18 h, read-out: IZ; method in brief: as §1
[20] = system: Staphylococcus epidermidis; assay: Antimicrobial activity against Staphylococcus epidermidis ATCC 12228 at 400 ug after 18 hrs by disc-diffusion method; type: functional; conditions: ATCC 12228, 18 h, read-out: IZ; method in brief: as §1
[21] = system: Staphylococcus epidermidis; assay: Antimicrobial activity against Staphylococcus epidermidis ATCC 12228 after 18 hrs by twofold serial microdilution method; type: functional; conditions: ATCC 12228, 18 h
Micrococcus luteus [22] = assay: Antimicrobial activity against Micrococcus luteus ATCC 9341 at 400 ug after 18 hrs by disc-diffusion method; type: functional; conditions: ATCC 9341, 18 h, read-out: IZ; method in brief: as §1
CCRF-SB = assay: Cytotoxicity against human CCRF-SB cells after 96 hrs by MTT assay; type: functional
Method in brief: (§5)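 Leukaemia/lymphoma lines seeded at 1×10^5 cells/ml in RPMI-1640 with 10% FCS and penicillin/streptomycin; incubated with serial dilutions at 37°C, 5% CO2; viability by MTT after 96 h; value is concentration reducing proliferation by 50%, with untreated controls undergoing at least three rounds of multiplication.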

Staphylococcus aureus [23] = assay: Antimicrobial activity against Staphylococcus aureus ATCC 25923 after 18 hrs by twofold serial microdilution method; type: functional; conditions: ATCC 25923, 18 h
WIL2-NS = assay: Cytotoxicity against human WIL2-NS cells after 96 hrs by MTT assay; type: functional; method in brief: as §5
Coxsackievirus B5 = assay: Antiviral activity against Human coxsackievirus B5 ATCC VR-29 infected in African green monkey Vero 76 cells assessed as reduction of virus-plaque formation after 3 days by crystal violet staining; type: functional, organism-based; conditions: Enterovirus B, ATCC VR-29, Vero, 72 h; method in brief: as §3
[24] = system: Human immunodeficiency virus 1; assay: Antiviral activity against HIV1 3B infected in human MT4 cells assessed as protection against virus-induced cytopathogenicity by MTT assay; type: functional, organism-based; conditions: Human immunodeficiency virus 1, 3B
CCRF-CEM = assay: Cytotoxicity against human CCRF-CEM cells after 96 hrs by MTT assay; type: functional; method in brief: as §5

Compound | pEC50 (Poliovirus 1) | zone of inhibition at 400 µg/disc (Micrococcus luteus [1]) [mm] | pEC50 (Vaccinia virus) | inhibition zone (IZ) (Proteus vulgaris) | MIC [2] [µg/mL] | zone of inhibition at 400 µg/disc (Staphylococcus aureus [3]) [mm] | MIC (Staphylococcus aureus [4]) [µg/mL] | zone of inhibition at 400 µg/disc (Staphylococcus aureus [5]) [mm] | inhibition zone (IZ) (Enterococcus hirae) | pEC50 (Yellow fever virus) | CC50 [6] [µM] | CC50 [7] [µM] | pEC50 [8] | zone of inhibition at 400 µg/disc (Staphylococcus aureus [9]) [mm] | CC50 [10] [µM] | zone of inhibition at 400 µg/disc [11] [mm] | pEC50 (Human alphaherpesvirus 1) | zone of inhibition at 400 µg/disc (Bacillus cereus) [mm] | zone of inhibition at 400 µg/disc (Bacillus subtilis) [mm] | MIC [12] [µg/mL] | other results
N#Cc1ccc(NC(=S)Nc2cccc(C(F)(F)F)c2)cc1 | < 5.00 | 16 | < 5.00 | inactive | 64 (≈ 199 µM) | 19 | 64 (≈ 199 µM) | 22 | inactive | < 5.02 | 10 | 10 | < 5.02 | 20 | 9.5 | 20 | < 5.00 | 19 | 19 | > 100 | inhibition zone (IZ) (Enterococcus faecalis): inactive; pEC50 [13]: < 5.00; CC50 [14]: 7 µM; MIC [15]: > 100 µg/mL; MIC (Staphylococcus aureus [16]): 128 µg/mL (≈ 398 µM); MIC (Staphylococcus aureus [17]): 64 µg/mL (≈ 199 µM); pEC50 [18]: < 5.00; zone of inhibition at 400 µg/disc (Staphylococcus aureus [19]): 18 mm; zone of inhibition at 400 µg/disc [20]: 18 mm; MIC [21]: 64 µg/mL (≈ 199 µM); zone of inhibition at 400 µg/disc (Micrococcus luteus [22]): 18 mm; CC50 (CCRF-SB): 8.3 µM; MIC (Staphylococcus aureus [23]): 64 µg/mL (≈ 199 µM); CC50 (WIL2-NS): 9.2 µM; pEC50 (Coxsackievirus B5): < 5.00; pEC50 [24]: < 5.15; CC50 (CCRF-CEM): 8.7 µM
FC(F)(F)c1cccc(NC(=S)Nc2cccc(Cl)c2)c1 | < 4.70 | 27 | < 4.70 | inactive | 64 (≈ 193 µM) | 27 | 32 (≈ 96.7 µM) | 29 | inactive | < 5.02 | 20 | 19 | < 5.02 | 29 | 9.5 | 26 | < 4.70 | 23 | 26 | 100 (≈ 302 µM) | zone of inhibition at 400 µg/disc (Enterococcus faecalis; ATCC 29212, 18 h, read-out: IZ): 20 mm; pEC50 [13]: < 4.70; CC50 [14]: 10 µM; MIC [15]: 100 µg/mL (≈ 302 µM); MIC (Staphylococcus aureus [16]): 32 µg/mL (≈ 96.7 µM); MIC (Staphylococcus aureus [17]): 32 µg/mL (≈ 96.7 µM); pEC50 [18]: < 4.72; zone of inhibition at 400 µg/disc (Staphylococcus aureus [19]): 27 mm; zone of inhibition at 400 µg/disc [20]: 28 mm; MIC [21]: 32 µg/mL (≈ 96.7 µM); zone of inhibition at 400 µg/disc (Micrococcus luteus [22]): 30 mm; CC50 (CCRF-SB): 9.6 µM; MIC (Staphylococcus aureus [23]): 32 µg/mL (≈ 96.7 µM); CC50 (WIL2-NS): 11 µM; pEC50 (Coxsackievirus B5): < 4.70; pEC50 [24]: < 5.00; CC50 (CCRF-CEM): 9.1 µM
